By Cmax is commonly meant the highest concentration seen after dosing. By logD is commonly meant the decadic logarithm of the distribution of all forms, ionised or not, between an organic phase and buffer at a given pH. One may read the AUC(0-inf) as total exposure, with the tail of the curve extrapolated. The low end stands for low exposure, the high end for high exposure. The term Papp A→B denotes the apparent permeability from the apical to the basolateral side of a cell layer. For orientation: clearance means the volume of plasma or blood freed of the substance per unit of time. A higher clearance goes with efficient removal. In general, bioavailability refers to the share of a dose that reaches the circulation, judged against a reference dose that is usually intravenous. Broadly, the Tmax is the time at which the peak concentration occurs.

*1 amine or outer side, *2 acyl side, *3 side chain or, on linkers, in order; H or OH if unused. Where a SMILES comes first, the peptide text is derived from it. [ ]: non-standard residue; d: D form. X1 = CN([C@@H](CCN1CCCCC1)C(=O)[*:2])[*:1]; NMeW = CN[C@@H](Cc1c[nH]c2ccccc12)C(=O)O; NMeY = CN[C@@H](Cc1ccc(O)cc1)C(=O)O; NMeLys(Me) = CNCCCC[C@H](NC)C(=O)O; NMeI = CC[C@H](C)[C@H](NC)C(=O)O; NMeL = CN[C@@H](CC(C)C)C(=O)O; dNMeL = CN[C@H](CC(C)C)C(=O)O; NMeK = CN[C@@H](CCCCN)C(=O)O; NMeS = CN[C@@H](CO)C(=O)O A value given as a limit tells only on which side of the number the result lay.

The nature of series [1]: Intrinsic clearance in human liver microsomes by LC-MS/MS analysis. In kind it is ADME. As to conditions: read-out: CLH. The gist of the method: (§1)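 Compound at 1 µM with liver microsomes (CYP 0.25 µM) in 0.1 M potassium phosphate, pH 7.4, at 37 °C. Final solvent was 0.975% acetonitrile and 0.025% DMSO. Mix prewarmed 5 min, then started with 1.3 mM NADPH; no-NADPH controls were run. Sampled at 0–60 min into acetonitrile and followed by LC-MS/MS for substrate loss. T1/2 was scaled to CLint by the well-stirred model.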
A general note: Liver microsomes are vesicles of endoplasmic reticulum, rich in cytochrome P450 enzymes.

Series [2] is described as follows: Intrinsic clearance in rat liver microsomes by LC-MS/MS analysis. In kind it is ADME. Conditions: read-out: CLH. The method in brief:
as §1

Series [3] in a line: Cmax in male Wistar-Han rat at 10 mg/kg, po. In kind it is ADME, organism-based. Further details: dose 10 mg/kg, route oral. As to conditions: in vivo.
The nature of series [4]: Lipophilicity, log D of the compound at pH 7.4 by shake-flask method. The class given is physicochemical. Conditions: buffer.
Series [5] can be described thus: AUC (0 to infinity) in male Wistar-Han rat at 10 mg/kg, po. In kind it is ADME, organism-based. Further details: time infinity, dose 10 mg/kg, route oral. Conditions: plasma. The gist of the method:
(§2)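 Jugular vein-cannulated male Wistar-Hannover rats (230-250 g), n = 3, fasted overnight and fed after the 4 h sample; oral dosing in the i.v. formulations, except the SEDDS formulation used 90% water. Serial blood 0.083–24 h, K2EDTA plasma, LC-MS/MS against standard curve; non-compartmental AUC0-∞ by linear trapezoid rule.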

Series [6] is described as follows: Apparent permeability from apical to basolateral side in human Caco2 cells by LC-MS/MS analysis. The class given is ADME, cell-based. As to conditions: Caco-2. (Passage across Caco-2 layers is used to estimate intestinal permeability.)
The nature of series [7]: Volume of distribution at steady state in male Wistar-Han rat at 1 mg/kg, iv. In kind it is ADME, organism-based. Also noted: dose 1 mg/kg, route intravenous. As to conditions: in vivo, read-out: Vdss.
A short description of series [8]: Plasma clearance in male Wistar-Han rat at 1 mg/kg, iv. In kind it is ADME, organism-based. Further details: dose 1 mg/kg, route intravenous.
A short description of series [9]: Oral bioavailability in male Wistar-Han rat at 10 mg/kg. Conditions: in vivo. In kind it is ADME, organism-based. The gist of the method:
(§3)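 Male Wistar-Hannover rats (230-250 g, cannulated; n = 3) fasted overnight, fed after the 4 h sample, and dosed orally in the i.v. formulations or 10% SEDDS:90% water. Serial blood sampled 0.083–24 h into K2EDTA. Plasma measured by LC-MS/MS against a standard curve. Cmax and Tmax read from individual profiles; F = oral AUC0-∞ relative to i.v. AUC0-∞.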

Series [10] is described as follows: Terminal elimination half life in Wistar-Han rat at 1 mg/kg, iv. The class given is ADME, organism-based. Also noted: dose 1 mg/kg, route intravenous. Conditions: in vivo, read-out: beta t1/2 (converted).
Series [11] can be described thus: Tmax in male Wistar-Han rat at 10 mg/kg, po. The class given is ADME, organism-based. As to conditions: in vivo. Further details: dose 10 mg/kg, route oral.
Series [12] can be described thus: AUC (0 to infinity) in male Wistar-Han rat at 1 mg/kg, iv. As to conditions: plasma. In kind it is ADME, organism-based. Also noted: time infinity, dose 1 mg/kg, route intravenous.
The nature of series [13]: Terminal elimination half life in Wistar-Han rat at 10 mg/kg, po. The class given is ADME, organism-based. Also noted: dose 10 mg/kg, route oral. Conditions: in vivo, read-out: beta t1/2 (converted). The method in brief: (§4)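 Male Wistar-Hannover rats (230–250 g, n = 3), jugular-cannulated, were fasted overnight and dosed by oral gavage. Vehicle depended on compound: SEDDS/water or propylene glycol/sodium phosphate pH 7.4. Blood was collected at 0.083–24 h into K2EDTA and the plasma analyzed by LC-MS/MS. Terminal half-life came from the non-compartmental ln-concentration slope.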

Series [14] in a line: Cmax in male Wistar-Han rat at 5 mg/kg, po. The class given is ADME, organism-based. Further details: dose 5 mg/kg, route oral. As to conditions: in vivo. The method in brief:
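Jugular vein-cannulated male Wistar-Hannover rats (230-250 g), n = 3, fasted overnight and fed after the 4 h sample. Single oral dose in compound-specific vehicles (10% SEDDS:90% water, or propylene glycol with 20 mM sodium phosphate pH 7.4). Serial blood at 0.083–24 h into K2EDTA. Plasma protein-precipitated with internal standard and analysed by LC-MS/MS. Cmax read directly from individual concentration–time curves.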

Series [15] can be described thus: Oral bioavailability in male Wistar-Han rat assessed as dose escapes hepatic metabolism. The class given is ADME, organism-based. As to conditions: in vivo.
Series [16] is described as follows: Terminal elimination half life in Wistar-Han rat at 5 mg/kg, po. The class given is ADME, organism-based. Conditions: in vivo, read-out: beta t1/2 (converted). Further details: dose 5 mg/kg, route oral. The method in brief: as §4
Series [17] can be described thus: Oral bioavailability in male Wistar-Han rat at 5 mg/kg. The class given is ADME, organism-based. Conditions: in vivo. The method in brief:
as §3

Series [18] can be described thus: Oral bioavailability in male Wistar-Han rat assessed as fraction of absorbed dose. In kind it is ADME, organism-based. Conditions: in vivo, read-out: Fabs.
A short description of series [19]: AUC (0 to infinity) in male Wistar-Han rat at 5 mg/kg, po. The class given is ADME, organism-based. Further details: time infinity, dose 5 mg/kg, route oral. Conditions: plasma. The method in brief:
as §2

Regarding `CC[C@H](C)[C@H]1C(=O)N[C@@H](CC(C)C)C(=O)N2CCC[C@@H]2C(=O)N(C)[C@@H](Cc2ccc(O)cc2)C(=O)N[C@@H](CC(C)C)C(=O)N(C)[C@H](CC(C)C)C(=O)N1C` (cyclo(L[dNMeL][NMeI]L[dP][NMeY])), the CLint scaled in series [1] was greater than 300 mL/min/kg.

On to `CC(C)C[C@@H]1NC(=O)[C@H](Cc2ccc(O)cc2)N(C)C(=O)[C@H]2CCCN2C(=O)[C@H](CC(C)C)NC(=O)[C@H](CCCCN)N(C)C(=O)[C@@H](CC(C)C)N(C)C1=O` (cyclo(L[dNMeL][NMeK]L[dP][NMeY])), for which the CLint scaled in series [2] is less than 9 mL/min/kg; in series [1], less than 8 mL/min/kg. Besides, the Cmax in series [3] was 18.3 ng/mL. The logD in series [4] is 0.678. Also, the AUC(0-inf) in series [5] came out at 18.1 ng·h/mL; in [12], 1640 ng·h/mL. In addition, in series [6], the Papp A→B turned out to be 0.09 ×10⁻⁶ cm/s. The Vd in series [7] stood at 0.93 L/kg. This compound also displayed a clearance in [8] of 10.4 mL/min/kg. Besides, the bioavailability in series [9] was found to be 0.09%. The half-life in series [10] is 1.01 h; in [13], 1.56 h. For the same compound, the Tmax in series [11] is 1.56 h.

Regarding `CC(C)C[C@@H]1NC(=O)[C@H](Cc2ccc(O)cc2)N(C)C(=O)[C@H]2CCCN2C(=O)[C@H](CC(C)C)NC(=O)[C@H](CC(C)C)N(C)C(=O)[C@@H](CC(C)C)N(C)C1=O` (cyclo(L[dNMeL][NMeL]L[dP][NMeY])), in series [1], the CLint scaled came to 120 mL/min/kg.

As for `CNCCCC[C@H]1C(=O)N[C@@H](CC(C)C)C(=O)N2CCC[C@@H]2C(=O)N(C)[C@@H](Cc2ccc(O)cc2)C(=O)N[C@@H](CC(C)C)C(=O)N(C)[C@H](CC(C)C)C(=O)N1C` (cyclo(L[dNMeL][NMeLys(Me)]L[dP][NMeY])), the logD in series [4] is 0.723. The CLint scaled in series [1] was determined as 9 mL/min/kg.

`CC(C)C[C@@H]1NC(=O)[C@H](Cc2ccc(O)cc2)N(C)C(=O)[C@H]2CCCN2C(=O)[C@H](CC(C)C)NC(=O)[C@H](CO)N(C)C(=O)[C@@H](CC(C)C)N(C)C1=O` (cyclo(L[dNMeL][NMeS]L[dP][NMeY])): the CLint scaled in series [2] stood at 96 mL/min/kg; in series [1] it was 80 mL/min/kg. The Cmax in series [14] is 9.86 ng/mL. The Fh in [15] is 14%. Besides, the values for the half-life in [16] and in series [10] were 2.82 h and 1.46 h, respectively. In [4], this compound registered a logD of 2.61. The Papp A→B in [6] is 3.3 ×10⁻⁶ cm/s. In series [7], the Vd is 4.3 L/kg. Also, the clearance in series [8] came to 60.4 mL/min/kg. Also, the bioavailability in series [17] turned out to be 2.03%. In addition, the Fa in series [18] worked out at 14.5%. For the same compound, the AUC(0-inf) in series [19] worked out at 42.3 ng·h/mL; in [12], 282 ng·h/mL.

The compound `CC(C)C[C@@H]1NC(=O)[C@H](Cc2ccc(O)cc2)N(C)C(=O)[C@H]2CCCN2C(=O)[C@H](CC(C)C)NC(=O)[C@H](Cc2c[nH]c3ccccc23)N(C)C(=O)[C@@H](CC(C)C)N(C)C1=O` (cyclo(L[dNMeL][NMeW]L[dP][NMeY])) displayed a logD in series [4] of 4.07. Also, the CLint scaled in series [1] was 56 mL/min/kg.

In [4], `CC(C)C[C@@H]1NC(=O)[C@H](Cc2ccc(O)cc2)N(C)C(=O)[C@H]2CCCN2C(=O)[C@H](CC(C)C)NC(=O)[C@H](Cc2ccc(O)cc2)N(C)C(=O)[C@@H](CC(C)C)N(C)C1=O` (cyclo(L[dNMeL][NMeY]L[dP][NMeY])) gave a logD of 3.82. Also, the CLint scaled in series [1] was determined as 29 mL/min/kg.

`CC(C)C[C@@H]1NC(=O)[C@H](Cc2ccc(O)cc2)N(C)C(=O)[C@H]2CCCN2C(=O)[C@H](CC(C)C)NC(=O)[C@H](CCN2CCCCC2)N(C)C(=O)[C@@H](CC(C)C)N(C)C1=O` (cyclo(L[dNMeL][X1]L[dP][NMeY])): the logD in [4] stood at 2.2. Besides, the CLint scaled in [1] was less than 8 mL/min/kg.

The record behind these values is ChEMBL document CHEMBL3217723, “Optimizing PK properties of cyclic peptides: the effect of side chain substitutions on permeability and clearance()” (Medchemcomm, 2012).
